A value given as a limit tells only on which side of the number the result lay.

One experiment has as its target Nischarin (Rattus norvegicus, UniProt Q4G017). Kind of experiment: Displacement of [125I]-p-iodoclonidine from I1 receptor imidazoline binding site in Sprague-Dawley rat kidney cell membranes after 30 mins by liquid scintillation counting. The procedure, abridged: (§1)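 Radioligand competition binding with pKi determined by displacement. I1 sites: [125I]-p-iodoclonidine on rat kidney membranes. I2 sites: [3H]-2-BFI on rat brain membranes. α2-ARs: [3H]-RX821002 on rat brain membranes.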
In general terms: Loss of bound radioactivity is the signal in a displacement assay; it reports binding, not function.

Experiment [1] concerns the target T1, Adrenergic receptor alpha-2 (Rattus norvegicus, UniProt P22086+P19328+P22909).
T1 sequence (P22086 whole entry): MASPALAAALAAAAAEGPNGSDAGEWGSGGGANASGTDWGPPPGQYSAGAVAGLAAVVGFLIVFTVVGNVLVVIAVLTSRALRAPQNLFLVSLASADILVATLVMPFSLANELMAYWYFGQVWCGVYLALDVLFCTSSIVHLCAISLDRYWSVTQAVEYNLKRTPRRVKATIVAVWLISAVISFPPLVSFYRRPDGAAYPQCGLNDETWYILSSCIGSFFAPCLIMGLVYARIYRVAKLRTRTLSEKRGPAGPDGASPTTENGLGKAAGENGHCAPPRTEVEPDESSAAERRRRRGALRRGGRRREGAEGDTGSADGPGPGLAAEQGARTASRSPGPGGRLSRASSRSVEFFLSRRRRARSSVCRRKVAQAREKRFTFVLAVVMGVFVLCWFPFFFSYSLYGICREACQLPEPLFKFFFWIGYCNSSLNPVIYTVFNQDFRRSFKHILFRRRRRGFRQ
T1 sequence (P19328 whole entry): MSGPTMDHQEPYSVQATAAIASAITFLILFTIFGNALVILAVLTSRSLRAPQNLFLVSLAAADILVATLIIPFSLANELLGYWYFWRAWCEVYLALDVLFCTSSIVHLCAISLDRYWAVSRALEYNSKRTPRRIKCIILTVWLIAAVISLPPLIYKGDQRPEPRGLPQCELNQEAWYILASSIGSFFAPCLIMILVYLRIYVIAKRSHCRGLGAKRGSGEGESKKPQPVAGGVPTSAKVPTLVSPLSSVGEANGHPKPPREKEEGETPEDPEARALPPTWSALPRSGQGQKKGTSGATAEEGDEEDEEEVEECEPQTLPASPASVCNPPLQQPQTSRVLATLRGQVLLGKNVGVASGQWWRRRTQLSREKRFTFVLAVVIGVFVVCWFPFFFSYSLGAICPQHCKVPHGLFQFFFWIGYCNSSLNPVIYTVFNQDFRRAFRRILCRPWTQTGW
T1 sequence (P22909 whole entry): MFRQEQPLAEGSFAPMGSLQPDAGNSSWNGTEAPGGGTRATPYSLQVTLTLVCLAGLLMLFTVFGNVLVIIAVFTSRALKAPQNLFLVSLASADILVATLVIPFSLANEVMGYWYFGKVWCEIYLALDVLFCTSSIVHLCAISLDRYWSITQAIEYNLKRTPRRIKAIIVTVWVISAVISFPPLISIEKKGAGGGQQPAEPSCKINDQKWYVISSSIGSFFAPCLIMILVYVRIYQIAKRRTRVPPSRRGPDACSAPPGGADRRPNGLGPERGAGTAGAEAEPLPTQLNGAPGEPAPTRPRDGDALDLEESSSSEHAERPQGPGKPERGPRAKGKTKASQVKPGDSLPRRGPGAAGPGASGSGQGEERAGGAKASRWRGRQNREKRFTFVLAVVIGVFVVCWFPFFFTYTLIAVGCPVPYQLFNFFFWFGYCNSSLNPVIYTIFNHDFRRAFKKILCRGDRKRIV
Kind of experiment: Displacement of [3H]-RX 821002 from alpha2-AR in Sprague-Dawley rat brain membranes after 30 mins by liquid scintillation counting. It is filed as cell membranes, Membrane. Put shortly:
as §1

Experiment [2] is described as follows: Displacement of [3H]-2-BFI from I2 receptor imidazoline binding site in Sprague-Dawley rat brain membranes after 30 mins by liquid scintillation counting. It counts as cell membranes, Membrane. The procedure, abridged: as §1
Experiment [3] addresses T2, Alpha-2C adrenergic receptor (Homo sapiens, UniProt P18825).
T2 sequence (P18825 whole entry): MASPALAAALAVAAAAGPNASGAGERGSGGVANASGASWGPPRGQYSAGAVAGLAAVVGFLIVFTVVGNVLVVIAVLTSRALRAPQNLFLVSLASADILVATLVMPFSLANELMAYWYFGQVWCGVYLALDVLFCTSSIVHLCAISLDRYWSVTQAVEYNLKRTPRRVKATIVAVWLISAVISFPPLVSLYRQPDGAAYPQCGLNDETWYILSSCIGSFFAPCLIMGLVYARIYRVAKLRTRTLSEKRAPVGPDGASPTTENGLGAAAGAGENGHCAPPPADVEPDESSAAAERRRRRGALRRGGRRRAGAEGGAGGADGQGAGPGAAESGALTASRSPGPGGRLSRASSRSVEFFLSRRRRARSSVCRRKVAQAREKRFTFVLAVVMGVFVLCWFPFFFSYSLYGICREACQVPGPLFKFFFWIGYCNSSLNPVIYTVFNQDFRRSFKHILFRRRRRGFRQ
Kind of experiment: Agonist activity at human alpha2c-AR expressed in CHO cells assessed as rate of acidification after 240 mins by cytosensor microphysiometric analysis. It is filed as cell-based. Put shortly: (§2)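 Functional assay in CHO cells stably expressing a single human α2-AR subtype (α2A, α2B or α2C), read on a Cytosensor microphysiometer. Outputs are pEC50, intrinsic activity and, for antagonism, pKb. Intrinsic activity is expressed as a fraction of the full agonist (−)-noradrenaline, set at 1. Values are mean ± SEM of 3–5 separate experiments.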

The target in experiment [4] is T3, Alpha-2B adrenergic receptor (Homo sapiens) (UniProt P18089).
T3 sequence (whole entry): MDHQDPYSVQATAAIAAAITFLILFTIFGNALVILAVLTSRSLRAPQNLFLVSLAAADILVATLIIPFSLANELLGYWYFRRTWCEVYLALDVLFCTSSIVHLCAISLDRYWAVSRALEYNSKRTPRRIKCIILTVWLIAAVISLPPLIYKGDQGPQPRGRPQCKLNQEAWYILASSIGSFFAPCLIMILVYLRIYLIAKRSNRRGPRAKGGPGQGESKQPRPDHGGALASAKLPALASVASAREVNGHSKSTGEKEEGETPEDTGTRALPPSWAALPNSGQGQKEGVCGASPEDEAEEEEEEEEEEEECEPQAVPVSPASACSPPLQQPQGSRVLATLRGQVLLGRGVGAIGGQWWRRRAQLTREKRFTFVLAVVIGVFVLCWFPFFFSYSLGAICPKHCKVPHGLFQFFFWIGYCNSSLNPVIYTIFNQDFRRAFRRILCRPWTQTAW
Kind of experiment: Agonist activity at human alpha2b-AR expressed in CHO cells assessed as rate of acidification after 240 mins by cytosensor microphysiometric analysis relative to (-)-noradrenaline. It is filed as cell-based. The procedure, abridged: as §2

Experiment [5] deals with T4, Alpha-2A adrenergic receptor (Homo sapiens) (UniProt P08913).
T4 sequence (whole entry): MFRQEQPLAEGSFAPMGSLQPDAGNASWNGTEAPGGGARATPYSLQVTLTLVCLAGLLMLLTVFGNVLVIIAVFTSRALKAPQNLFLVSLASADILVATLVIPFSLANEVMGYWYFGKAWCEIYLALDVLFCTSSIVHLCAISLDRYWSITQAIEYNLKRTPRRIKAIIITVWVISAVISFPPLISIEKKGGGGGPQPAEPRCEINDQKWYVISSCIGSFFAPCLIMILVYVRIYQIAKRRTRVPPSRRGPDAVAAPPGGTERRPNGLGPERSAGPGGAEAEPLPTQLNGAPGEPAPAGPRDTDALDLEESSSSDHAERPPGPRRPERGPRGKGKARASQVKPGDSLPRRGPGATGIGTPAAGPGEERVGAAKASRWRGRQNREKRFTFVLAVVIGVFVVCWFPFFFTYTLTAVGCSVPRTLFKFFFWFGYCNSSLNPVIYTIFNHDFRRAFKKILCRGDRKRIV
Kind of experiment: Antagonist activity at human alpha2a-AR expressed in CHO cells assessed as inhibition of (-)-noradrenaline-induced acidification rate after 240 mins by cytosensor microphysiometric analysis. It counts as cell-based. The procedure, abridged:
as §2

Experiment [6] deals with T5, Alpha-2B adrenergic receptor (Homo sapiens, UniProt P18089).
T5 sequence (P18089 whole entry): T3 sequence (whole entry)
Kind of experiment: Agonist activity at human alpha2b-AR expressed in CHO cells assessed as rate of acidification after 240 mins by cytosensor microphysiometric analysis. It counts as cell-based. Put shortly:
as §2

Experiment [7] deals with T6, Alpha-2C adrenergic receptor (Homo sapiens) (UniProt P18825).
T6 sequence (whole entry): T2 sequence (P18825 whole entry)
Kind of experiment: Agonist activity at human alpha2c-AR expressed in CHO cells assessed as rate of acidification after 240 mins by cytosensor microphysiometric analysis relative to (-)-noradrenaline. It counts as cell-based. Put shortly: as §2

For the next experiment, the species on record is Homo sapiens. Kind of experiment: Selectivity ratio of agonist activity at I1 receptor imidazoline binding site (unknown origin) to agonist activity at alpha2-AR (unknown origin).
Experiment [8] in a line: Displacement of [3H]idazoxan from I2 receptor imidazoline binding site in rabbit kidney membranes after 45 mins by […]. It is filed as cell membranes, Oryctolagus cuniculus, Membrane.
In experiment [9] the target is T7, Alpha-2A adrenergic receptor (Homo sapiens, UniProt P08913).
T7 sequence (P08913 whole entry): T4 sequence (whole entry)
Kind of experiment: Agonist activity at human alpha2a-AR expressed in CHO cells assessed as rate of acidification after 240 mins by cytosensor microphysiometric analysis. It counts as cell-based. Put shortly:
as §2

Chain of Nischarin (Q4G017 whole entry): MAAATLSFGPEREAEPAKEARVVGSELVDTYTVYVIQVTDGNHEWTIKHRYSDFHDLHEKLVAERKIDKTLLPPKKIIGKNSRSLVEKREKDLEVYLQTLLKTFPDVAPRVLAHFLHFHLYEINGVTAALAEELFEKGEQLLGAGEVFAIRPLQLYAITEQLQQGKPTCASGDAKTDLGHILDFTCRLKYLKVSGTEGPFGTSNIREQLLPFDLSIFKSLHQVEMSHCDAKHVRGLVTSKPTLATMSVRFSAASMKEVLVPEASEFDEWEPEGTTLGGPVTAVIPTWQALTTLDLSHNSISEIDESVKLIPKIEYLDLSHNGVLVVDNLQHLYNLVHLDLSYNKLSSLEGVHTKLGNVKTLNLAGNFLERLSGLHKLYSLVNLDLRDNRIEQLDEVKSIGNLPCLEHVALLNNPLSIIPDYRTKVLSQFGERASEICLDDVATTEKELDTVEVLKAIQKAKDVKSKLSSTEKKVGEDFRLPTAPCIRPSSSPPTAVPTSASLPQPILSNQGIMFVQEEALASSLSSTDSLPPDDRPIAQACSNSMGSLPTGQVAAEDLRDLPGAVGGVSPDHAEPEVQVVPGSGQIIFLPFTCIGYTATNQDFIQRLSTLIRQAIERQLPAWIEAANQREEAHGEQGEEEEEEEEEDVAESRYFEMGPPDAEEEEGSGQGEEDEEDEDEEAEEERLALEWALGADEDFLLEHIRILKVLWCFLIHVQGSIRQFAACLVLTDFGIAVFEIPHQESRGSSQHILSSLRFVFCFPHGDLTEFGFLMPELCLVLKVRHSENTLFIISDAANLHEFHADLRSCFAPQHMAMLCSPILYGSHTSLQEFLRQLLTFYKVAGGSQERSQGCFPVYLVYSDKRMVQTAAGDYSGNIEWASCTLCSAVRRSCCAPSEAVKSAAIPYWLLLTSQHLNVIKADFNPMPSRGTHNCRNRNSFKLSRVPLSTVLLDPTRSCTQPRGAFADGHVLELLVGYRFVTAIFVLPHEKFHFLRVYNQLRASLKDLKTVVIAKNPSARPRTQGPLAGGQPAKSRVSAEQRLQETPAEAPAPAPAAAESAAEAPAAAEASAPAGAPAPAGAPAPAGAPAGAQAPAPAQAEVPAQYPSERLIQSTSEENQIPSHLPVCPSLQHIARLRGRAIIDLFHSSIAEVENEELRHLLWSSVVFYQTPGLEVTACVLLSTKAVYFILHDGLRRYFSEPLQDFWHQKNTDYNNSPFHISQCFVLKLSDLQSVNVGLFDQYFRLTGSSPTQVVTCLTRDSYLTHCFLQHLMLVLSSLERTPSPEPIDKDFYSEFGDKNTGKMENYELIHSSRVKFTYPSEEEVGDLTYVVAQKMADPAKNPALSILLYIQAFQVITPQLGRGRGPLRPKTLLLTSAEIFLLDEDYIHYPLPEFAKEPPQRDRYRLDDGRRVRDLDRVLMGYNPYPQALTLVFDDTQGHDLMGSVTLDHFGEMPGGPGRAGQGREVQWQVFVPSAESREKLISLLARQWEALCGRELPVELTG

Usually Ki stands for a dissociation constant, usually derived from enzyme kinetics or from competition with a known ligand. Read a high Ki as lower affinity. For orientation: pKi means −log10 of the Ki, conventionally taken in molar units. A lower pKi goes with a high Ki. Regarding `Clc1ccccc1/C=C/C1=NCCN1`, the affinity at Nischarin, expressed as Ki, was 24 nM. Moreover, the pKi in experiment [1] is on record as less than 6; in [2], 8.79.

Consider `C=CCc1ccccc1/C=C/C1=NCCN1`, for which the affinity at Nischarin corresponds to a Ki of 69.2 nM. In addition, the values for the pKi in experiment [1] and in [2] were less than 6 and 8.3, respectively.

The EC50 is the concentration at which the effect is half-maximal. A word on the pKb: it is −log10 of the Kb, conventionally taken in molar units. With `C=CCc1ccccc1NCC1=NCCN1`, at Nischarin, the affinity, expressed as Ki, was 3.98 nM. Moreover, the EC50 is 158 nM in [3] and 2510 nM in [6]. The pKi is 6.79 in experiment [1] and 7.85 in [2]. Moreover, the Intrinsic activity came out at 0.5 in experiment [4] and 0.8 in experiment [7]. In addition, the pKb in experiment [5] is 6.77.

As to `COc1nc(C)nc(Cl)c1NC1=NCCN1`, the Selectivity ratio in the experiment listed under Homo sapiens was found to be 40.

On Nischarin, `Clc1ccccc1NCC1=NCCN1` had a Ki of 7.59 nM. The EC50 in [3] was 224 nM; in experiment [6] it was 776 nM. The values for the pKi in experiment [1] and in [2] were 7.59 and 7.9, respectively. Also, the Intrinsic activity in [4] amounted to 0.45; in experiment [7], 0.85. Moreover, the pKb in experiment [5] is 7.12.

The compound `CCCc1ccccc1NCC1=NCCN1` gave a Ki at Nischarin of 8.32 nM. In addition, the values for the EC50 in experiment [3] and in [6] were 115 nM and 4570 nM, respectively. Further, the pKi in experiment [1] was determined as 6.75; in [2] it was 7.29. Moreover, the Intrinsic activity came out at 0.55 in experiment [4] and 0.75 in [7]. Moreover, the pKb in experiment [5] came out at 6.71.

`C(=C\c1ccccc1-c1ccccc1)/C1=NCCN1`: the Ki at Nischarin is 97.7 nM. Moreover, the pKi in experiment [1] is less than 6; in [2] it was 8.08.

In the case of `Clc1cccc(Cl)c1NC1=NCCN1`, in the experiment filed under Homo sapiens, the Selectivity ratio is 4.

Compound `c1ccc(NCC2=NCCN2)cc1` [PHENAMAZOLINE] registered a pKi in experiment [8] of 7.48.

As for `c1ccc(-c2ccccc2NCC2=NCCN2)cc1`, the Ki at Nischarin was 1.41 nM. Moreover, the EC50 in experiment [3] was 148 nM; in [6], 955 nM; in [9], 63.1 nM. Moreover, the pKi is recorded as 6.75 in experiment [1] and 6.1 in [2]. The results for the Intrinsic activity in [4] and in experiment [7] were 0.5 and 0.8, respectively.
